Measured values from the array DNA melting data of Ke et al. (doi:10.1101/2024.01.08.574731).

Tests used:
[1] = folding enthalpy; higher = less favourable; fluorescence melt of hairpins on a sequencing array, two-state fit; conditions: sodium 0.088 M
Summary of the method: (§1)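 Hairpins were imaged by Cy3 fluorescence on a sequenced MiSeq flow cell with annealed Cy3 and quencher oligos, in 50 mM Na-HEPES pH 8.0, 25 mM NaCl, in 2.5 °C steps up to 60 °C. Bootstrapped two-state fits of normalised signals gave melting temperature and folding enthalpy. Four replicates were combined by inverse variance, and fitted temperatures were raised by 9.35 °C to match UV melts.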

[2] = melting temperature; fluorescence melt of hairpins on a sequencing array, two-state fit, raised by 9.35 °C to match UV melts; conditions: sodium 0.088 M
Summary of the method: as §1

Sequence	folding enthalpy [1] [kcal/mol]	Tm [2] [°C]
CGCGCGGAAACGCTTGCG ((((((....)))..)))	-21.5	49.4
CGCGGAAAAACAACAACAACCGCG ((....................))	-29.6	37.3
CGCGGAAAAATCCGCG ((((((....))))))	-38.1	58.9
CGCGGAAAACTCCGCG ((((((....))))))	-38.9	62
CGCGGAAAGCTCCGCG ((((((....))))))	-28.3	68.7
CGCGGAACACTCCGCG ((((((....))))))	-34.8	63.3
CGCGGAACTATCCGCG ((((((....))))))	-31.2	68.7
CGCGGAAGAATCCGCG ((((((....))))))	-32.1	69
CGCGGAAGATTCCGCG ((((((....))))))	-38.7	68.9
CGCGGAAGCATCCGCG ((((((....))))))	-27.5	60.3
CGCGGAAGGCTCCGCG ((((((....))))))	-30.1	68.7
CGCGGAAGGGTCCGCG ((((((....))))))	-29.1	69.3
CGCGGAAGTATCCGCG ((((((....))))))	-37.9	69
CGCGGAATAATCCGCG ((((((....))))))	-34.7	67.7
CGCGGACAACTCCGCG ((((((....))))))	-31.9	64.9
CGCGGACCGCTCCGCG ((((((....))))))	-34.1	63.1
CGCGGACTACTCCGCG ((((((....))))))	-30.9	69
CGCGGAGAGTCCGCG ((((((...))))))	-27	69
CGCGGAGCGGTCCGCG ((((((....))))))	-15.8	50.5
CGCGGGAAAGCCCGCG ((((((....))))))	-37.1	68.1
CGCGTCGGAAACGAGGCG (((.(((....))).)))	-46.5	60.9
CGCTAACGGAAACGTGCG (((..(((....))))))	-28.9	48
CGCTACCGGAAACGGGCG (((..(((....))))))	-22.5	49.4

Sequence	folding enthalpy [1] [kcal/mol]	Tm [2] [°C]
CGCTCACGGAAACGTGCG (((..(((....))))))	-15.6	39.6
CGCTCCGGAAACGGTGCG (((.(((....))).)))	-31.3	60.2
CGCTCGGAAACGAACGCG ((((((....)))..)))	-19.4	44.8
CGCTCGGAAACGATAGCG ((((((....)))..)))	-30.9	46.9
CGCTCGGAAACGATGCG ((((((....))).)))	-35.4	51.8
CGCTCGGAAACGATGGCG ((((((....)))..)))	-31.2	45.7
CGCTGGCGGAAACGCGCG (((..(((....))))))	-19.5	52.5
CGCTGTCGGAAACGAGCG (((..(((....))))))	-25	45.2
CGCTTACGGAAACGTGCG (((..(((....))))))	-24.4	42.7
CGGAACGGAAACGTACCG (((.(((....))).)))	-43.6	49.7
CGGACCGGAAACGGACCG (((.(((....))).)))	-41.5	58.6
CGGACGGAAACGTAACCG ((((((....)))..)))	-28.7	36.1
CGGACGGAAACGTACCG ((((((....))).)))	-24.2	47.5
CGGACGGAAACGTCCCCG ((((((....)))..)))	-7.24	34.7
CGGACGGAAACGTGCCCG ((((((....)))..)))	-14.8	35.9
CGGACGGAAACGTTACCG ((((((....)))..)))	-20.6	36.3
CGGAGCGGAAACGCCCCG (((.(((....))).)))	-30.8	55.8
CGGATCCGGAAACGGCCG (((..(((....))))))	-20.6	38.3
CGGATCGGAAACGAGCCG (((.(((....))).)))	-47.4	65.4
CGGATGCGGAAACGCCCG (((..(((....))))))	-23.4	46.9
CGGCCGCGGAAACGCCCG (((..(((....))))))	-20.9	42.2
CGGCCGGAAACGGAGCCG ((((((....)))..)))	-34.7	54.6
CGGCCGGAAACGGCCCG ((((((....))).)))	-7.26	58.5

Sequence	folding enthalpy [1] [kcal/mol]	Tm [2] [°C]
CGGCCGGAAACGGGCCG ((((((....))).)))	-20	66.9
CGGGACGGAAACGTACCG (((.(((....))).)))	-42.1	62.4
CGGGAGCGGAAACGCCCG (((..(((....))))))	-21.4	53.6
CGGGCGGAAACGCAGCCG ((((((....)))..)))	-19.5	50.2
CGGGCGGAAACGCCGCCG ((((((....)))..)))	-10.2	47.8
CGGGCGGAAACGCTGCCG ((((((....)))..)))	-16.8	45.8
CGGGCGGAAACGCTTCCG ((((((....)))..)))	-17.9	41
CGGGGGAAACCCCG (((((....)))))	-21.8	68.5
CGGGTCGGAAACGACCG (((.(((....))))))	-11.4	61.7
CGGTATCGGAAACGACCG (((..(((....))))))	-27.8	36.3
CGGTCCGGAAACGGCCG (((.(((....))))))	-26.7	57.6
CGGTCGGAAACGAAACCG ((((((....)))..)))	-28.4	43.3
CGGTCGGAAACGAGGCCG ((((((....)))..)))	-23.7	41.5
CGGTCGGAAACGATCCCG ((((((....)))..)))	-17.9	34.9
CGGTCGGAAACGATCCG ((((((....))).)))	-43.2	50.5
CGGTGCGGAAACGCCCCG (((.(((....))).)))	-28.6	53.9
CGTAACCGGAAACGGACG (((..(((....))))))	-15.2	34
CGTAACGGAAACGTAACG (((.(((....))).)))	-29.6	44.8
CGTAACGGAAACGTCACG (((.(((....))).)))	-31.7	41.9
CGTAAGAAATTACG (((((....)))))	-15.7	38.4
CGTACGGAAACGTAAACG ((((((....)))..)))	-17.3	37.2
CGTACGGAAACGTATACG ((((((....)))..)))	-17.6	35.5
CGTACGGAAACGTCCACG ((((((....)))..)))	-12.1	30.2

Sequence	folding enthalpy [1] [kcal/mol]	Tm [2] [°C]
CGTACGGAAACGTGCACG ((((((....)))..)))	-14.5	36.2
CGTAGGCGGAAACGCACG (((..(((....))))))	-15.1	42.1
CGTCAACGGAAACGTACG (((..(((....))))))	-11.4	35.6
CGTCACGGAAACGTTACG (((.(((....))).)))	-31.2	45.3
CGTCCCGGAAACGGAACG (((.(((....))).)))	-26.3	47.5
CGTCCCGGAAACGGTACG (((.(((....))).)))	-29.1	47.2
CGTCCGGAAACGGAGACG ((((((....)))..)))	-21.4	45.3
CGTCCGGAAACGGCACG ((((((....))).)))	-22.5	47.6
CGTCGCGGAAACGCCACG (((.(((....))).)))	-33.1	45.1
CGTCGCGGAAACGCTACG (((.(((....))).)))	-28.9	49.3
CGTCTCGGAAACGAAACG (((.(((....))).)))	-32.4	38.5
CGTCTGCGGAAACGCACG (((..(((....))))))	-12.2	38.7
CGTGAGAAATCACG (((((....)))))	-25.8	50.8
CGTGAGCGGAAACGCACG (((..(((....))))))	-22.2	45.9
CGTGCCGGAAACGGAACG (((.(((....))).)))	-37.7	55.9
CGTGCCGGAAACGGTACG (((.(((....))).)))	-32.4	60.3
CGTGCGGAAACGCATACG ((((((....)))..)))	-15.4	44.9
CGTGCGGAAACGCCAACG ((((((....)))..)))	-19.2	39.4
CGTGCGGAAACGCCGACG ((((((....)))..)))	-15.6	44.5
CGTGCGGAAACGCGTACG ((((((....)))..)))	-26.1	48.6
CGTGCGGAAACGCTCACG ((((((....)))..)))	-18.3	39.9
CGTGCGGAAACGCTGACG ((((((....)))..)))	-21.2	42.5
CGTGGCCGGAAACGGACG (((..(((....))))))	-10.8	44.2
